Reference: ChEMBL document CHEMBL5154665, “Design, synthesis, biochemical evaluation, radiolabeling and in vivo imaging with high affinity class-IIa histone deacetylase inhibitor for molecular imaging and targeted therapy” (Eur J Med Chem, 2022)

Key:
[1] = molecular target: Histone deacetylase 1 (Homo sapiens, UniProt Q13547); test: Inhibition of recombinant human HDAC1 using fluorogenic substrate by fluorescence microplate reader assay
Procedure, shortened: (§1)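 Recombinant human HDAC isoforms were tested at 9 inhibitor dilutions in commercial fluorogenic enzyme kits, per the manufacturer's protocol. For class IIa enzymes, deacetylation of a TFA-lysine substrate lets trypsin release a fluorophore, read on a microplate reader. IC50 came from a nonlinear fit of % HDAC activity inhibition against compound concentration.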

[2] = molecular target: T1, Protein deacetylase HDAC6 (Homo sapiens, UniProt Q9UBN7); test: Inhibition of recombinant human HDAC6 using fluorogenic substrate by fluorescence microplate reader assay; procedure, shortened: as §1
T1 sequence (Q9UBN7 whole entry): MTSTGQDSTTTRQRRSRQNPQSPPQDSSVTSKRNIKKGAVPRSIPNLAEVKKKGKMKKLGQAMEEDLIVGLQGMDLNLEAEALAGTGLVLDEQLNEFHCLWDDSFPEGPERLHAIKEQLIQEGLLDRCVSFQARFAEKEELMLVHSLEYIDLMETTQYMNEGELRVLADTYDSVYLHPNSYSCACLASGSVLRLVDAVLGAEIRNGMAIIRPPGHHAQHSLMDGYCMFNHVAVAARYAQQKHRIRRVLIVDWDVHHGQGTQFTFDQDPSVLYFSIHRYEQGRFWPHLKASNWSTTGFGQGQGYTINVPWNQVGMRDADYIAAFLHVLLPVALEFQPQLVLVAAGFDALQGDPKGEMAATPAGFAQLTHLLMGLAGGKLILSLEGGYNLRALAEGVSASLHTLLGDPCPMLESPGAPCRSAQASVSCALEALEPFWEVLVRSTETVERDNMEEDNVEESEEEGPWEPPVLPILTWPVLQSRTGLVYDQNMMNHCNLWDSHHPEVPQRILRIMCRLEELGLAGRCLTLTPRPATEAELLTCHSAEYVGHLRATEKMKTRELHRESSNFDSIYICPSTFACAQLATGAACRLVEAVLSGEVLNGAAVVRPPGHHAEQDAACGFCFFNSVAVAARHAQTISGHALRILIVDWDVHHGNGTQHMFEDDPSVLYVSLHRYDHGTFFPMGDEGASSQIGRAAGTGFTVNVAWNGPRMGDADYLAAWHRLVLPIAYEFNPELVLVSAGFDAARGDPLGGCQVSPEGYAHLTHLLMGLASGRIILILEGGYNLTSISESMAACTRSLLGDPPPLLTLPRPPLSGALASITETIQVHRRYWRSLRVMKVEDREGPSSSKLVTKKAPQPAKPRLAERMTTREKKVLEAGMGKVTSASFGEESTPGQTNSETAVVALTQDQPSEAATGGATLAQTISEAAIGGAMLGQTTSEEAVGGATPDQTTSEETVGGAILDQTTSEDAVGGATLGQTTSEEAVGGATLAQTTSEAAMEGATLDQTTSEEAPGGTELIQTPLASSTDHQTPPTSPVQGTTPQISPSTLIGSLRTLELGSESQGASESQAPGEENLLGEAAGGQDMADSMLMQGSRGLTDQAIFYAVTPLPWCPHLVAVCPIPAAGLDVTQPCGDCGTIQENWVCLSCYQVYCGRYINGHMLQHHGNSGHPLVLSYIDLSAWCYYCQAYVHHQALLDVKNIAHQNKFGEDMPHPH

[3] = molecular target: T2, Histone deacetylase 11 (Homo sapiens, UniProt Q96DB2); test: Inhibition of recombinant human HDAC11 using fluorogenic substrate by fluorescence microplate reader assay; procedure, shortened: as §1
T2 sequence (Q96DB2 whole entry): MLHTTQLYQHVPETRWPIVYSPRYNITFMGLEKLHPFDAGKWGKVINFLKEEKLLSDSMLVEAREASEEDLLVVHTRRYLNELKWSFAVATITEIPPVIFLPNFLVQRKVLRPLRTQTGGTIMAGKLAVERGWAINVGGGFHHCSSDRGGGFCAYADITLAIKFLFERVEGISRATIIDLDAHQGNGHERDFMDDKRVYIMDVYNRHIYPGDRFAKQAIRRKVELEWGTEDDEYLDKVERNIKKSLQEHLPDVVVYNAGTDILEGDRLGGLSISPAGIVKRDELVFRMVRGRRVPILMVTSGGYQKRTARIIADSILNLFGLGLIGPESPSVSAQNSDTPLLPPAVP

[4] = molecular target: T3, Histone deacetylase 8 (Homo sapiens, UniProt Q9BY41); test: Inhibition of recombinant human HDAC8 using fluorogenic substrate by fluorescence microplate reader assay; procedure, shortened: as §1
T3 sequence (Q9BY41 whole entry): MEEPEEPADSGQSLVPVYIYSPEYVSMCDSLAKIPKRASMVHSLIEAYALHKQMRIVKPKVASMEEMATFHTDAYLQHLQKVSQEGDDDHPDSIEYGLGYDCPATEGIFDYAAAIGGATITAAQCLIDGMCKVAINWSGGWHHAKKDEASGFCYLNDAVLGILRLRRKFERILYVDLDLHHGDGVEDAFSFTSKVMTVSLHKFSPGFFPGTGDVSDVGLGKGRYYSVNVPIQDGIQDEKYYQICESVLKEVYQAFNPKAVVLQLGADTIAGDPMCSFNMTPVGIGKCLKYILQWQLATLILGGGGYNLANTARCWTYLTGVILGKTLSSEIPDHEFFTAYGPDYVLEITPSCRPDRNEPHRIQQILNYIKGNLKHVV

[5] = molecular target: Histone deacetylase 2 (Homo sapiens, UniProt Q92769); test: Inhibition of recombinant human HDAC2 using fluorogenic substrate by fluorescence microplate reader assay; procedure, shortened: as §1
[6] = molecular target: Histone deacetylase 3 (Homo sapiens, UniProt O15379); test: Inhibition of recombinant human HDAC3 using fluorogenic substrate by fluorescence microplate reader assay; procedure, shortened: as §1
[7] = molecular target: Class 1 histone deacetylase (Homo sapiens, UniProt Q13547+O15379+Q92769+Q9BY41); test: Inhibition of HDAC class 1 in human HT-29 cells using Boc-Lys-Ac as substrate incubated for 3 hrs by microplate reader assay; format: cell-based
[8] = Inhibition of HDAC class 2a in human HT-29 cells using Boc-Lys-TFA as substrate incubated for 3 hrs by microplate reader assay; format: cell-based; settings: HT-29, 3 h
[9] = molecular target: Histone deacetylase 4 (Homo sapiens, UniProt P56524); test: Inhibition of recombinant human HDAC4 using fluorogenic substrate by fluorescence microplate reader assay; procedure, shortened: as §1
[10] = Inhibition of HDAC class 2b in human HT-29 cells using Boc-Lys-Ac as substrate incubated for 3 hrs by microplate reader assay; format: cell-based; settings: HT-29, 3 h
[11] = molecular target: Histone deacetylase 9 (Homo sapiens, UniProt Q9UKV0); test: Inhibition of recombinant human HDAC9 using fluorogenic substrate by fluorescence microplate reader assay; procedure, shortened: as §1
[12] = molecular target: T4, Polyamine deacetylase HDAC10 (Homo sapiens, UniProt Q969S8); test: Inhibition of recombinant human HDAC10 using fluorogenic substrate by fluorescence microplate reader assay; procedure, shortened: as §1
T4 sequence (Q969S8 whole entry): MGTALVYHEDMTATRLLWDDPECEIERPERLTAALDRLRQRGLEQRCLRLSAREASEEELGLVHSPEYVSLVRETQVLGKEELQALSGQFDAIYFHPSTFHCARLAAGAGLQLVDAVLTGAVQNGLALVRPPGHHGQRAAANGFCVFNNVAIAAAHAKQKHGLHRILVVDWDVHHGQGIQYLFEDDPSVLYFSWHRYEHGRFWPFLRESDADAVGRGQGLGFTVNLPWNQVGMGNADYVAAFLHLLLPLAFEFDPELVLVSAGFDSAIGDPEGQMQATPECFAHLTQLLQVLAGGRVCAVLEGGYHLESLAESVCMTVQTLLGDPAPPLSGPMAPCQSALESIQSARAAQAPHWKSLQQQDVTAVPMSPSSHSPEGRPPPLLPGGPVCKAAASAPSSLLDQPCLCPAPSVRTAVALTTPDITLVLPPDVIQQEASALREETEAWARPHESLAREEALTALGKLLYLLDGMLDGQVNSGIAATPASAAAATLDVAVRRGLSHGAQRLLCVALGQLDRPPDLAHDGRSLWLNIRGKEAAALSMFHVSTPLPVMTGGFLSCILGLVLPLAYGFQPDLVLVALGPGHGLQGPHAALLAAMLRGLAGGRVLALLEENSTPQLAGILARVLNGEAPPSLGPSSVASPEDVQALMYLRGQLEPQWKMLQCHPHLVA

[13] = molecular target: Histone deacetylase 5 (Homo sapiens, UniProt Q9UQL6); test: Inhibition of recombinant human HDAC5 using fluorogenic substrate by fluorescence microplate reader assay; procedure, shortened: as §1
Chain of Histone deacetylase 5 (Q9UQL6 whole entry): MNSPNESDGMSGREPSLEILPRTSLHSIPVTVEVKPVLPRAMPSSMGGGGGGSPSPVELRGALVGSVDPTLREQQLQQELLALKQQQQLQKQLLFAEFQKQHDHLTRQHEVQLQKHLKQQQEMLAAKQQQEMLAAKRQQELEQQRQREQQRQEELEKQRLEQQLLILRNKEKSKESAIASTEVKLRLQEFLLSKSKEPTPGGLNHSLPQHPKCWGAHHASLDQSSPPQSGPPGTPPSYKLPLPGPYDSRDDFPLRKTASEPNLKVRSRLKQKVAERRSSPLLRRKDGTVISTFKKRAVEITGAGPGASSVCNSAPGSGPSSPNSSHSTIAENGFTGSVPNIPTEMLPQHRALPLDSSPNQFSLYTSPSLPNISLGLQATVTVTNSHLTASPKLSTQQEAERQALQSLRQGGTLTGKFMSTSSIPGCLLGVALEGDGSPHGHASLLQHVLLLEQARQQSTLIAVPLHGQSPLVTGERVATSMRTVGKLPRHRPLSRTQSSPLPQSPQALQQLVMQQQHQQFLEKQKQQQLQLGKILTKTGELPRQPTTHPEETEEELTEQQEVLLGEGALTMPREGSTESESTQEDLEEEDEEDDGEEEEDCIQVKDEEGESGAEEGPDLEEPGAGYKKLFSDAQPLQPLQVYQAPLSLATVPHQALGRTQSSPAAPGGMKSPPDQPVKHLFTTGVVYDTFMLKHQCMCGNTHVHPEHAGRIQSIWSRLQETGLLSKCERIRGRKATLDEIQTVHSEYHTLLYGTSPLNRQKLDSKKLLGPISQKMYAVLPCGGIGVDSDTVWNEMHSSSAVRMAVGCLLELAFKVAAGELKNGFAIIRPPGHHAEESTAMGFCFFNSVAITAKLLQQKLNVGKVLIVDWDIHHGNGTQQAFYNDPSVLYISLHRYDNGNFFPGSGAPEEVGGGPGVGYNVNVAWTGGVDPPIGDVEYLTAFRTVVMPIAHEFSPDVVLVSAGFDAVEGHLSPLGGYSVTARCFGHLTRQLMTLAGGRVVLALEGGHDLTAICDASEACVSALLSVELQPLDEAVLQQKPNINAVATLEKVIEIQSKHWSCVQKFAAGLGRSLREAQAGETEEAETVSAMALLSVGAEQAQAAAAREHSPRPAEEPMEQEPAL

Chain of Histone deacetylase 1 (Q13547 whole entry, canonical isoform): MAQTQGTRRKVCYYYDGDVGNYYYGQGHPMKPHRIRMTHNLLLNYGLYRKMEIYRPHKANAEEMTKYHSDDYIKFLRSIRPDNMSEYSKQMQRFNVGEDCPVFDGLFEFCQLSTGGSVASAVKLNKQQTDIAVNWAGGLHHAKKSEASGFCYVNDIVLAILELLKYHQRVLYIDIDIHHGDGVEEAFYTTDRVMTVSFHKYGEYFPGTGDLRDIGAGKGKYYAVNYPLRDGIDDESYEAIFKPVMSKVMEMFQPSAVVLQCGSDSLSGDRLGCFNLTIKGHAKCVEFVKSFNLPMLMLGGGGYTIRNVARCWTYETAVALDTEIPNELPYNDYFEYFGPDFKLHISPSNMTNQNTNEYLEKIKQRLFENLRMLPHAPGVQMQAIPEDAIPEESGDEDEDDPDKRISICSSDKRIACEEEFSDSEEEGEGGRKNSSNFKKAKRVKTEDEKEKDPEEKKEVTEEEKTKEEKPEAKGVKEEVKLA
Chain of Histone deacetylase 3 (O15379 whole entry): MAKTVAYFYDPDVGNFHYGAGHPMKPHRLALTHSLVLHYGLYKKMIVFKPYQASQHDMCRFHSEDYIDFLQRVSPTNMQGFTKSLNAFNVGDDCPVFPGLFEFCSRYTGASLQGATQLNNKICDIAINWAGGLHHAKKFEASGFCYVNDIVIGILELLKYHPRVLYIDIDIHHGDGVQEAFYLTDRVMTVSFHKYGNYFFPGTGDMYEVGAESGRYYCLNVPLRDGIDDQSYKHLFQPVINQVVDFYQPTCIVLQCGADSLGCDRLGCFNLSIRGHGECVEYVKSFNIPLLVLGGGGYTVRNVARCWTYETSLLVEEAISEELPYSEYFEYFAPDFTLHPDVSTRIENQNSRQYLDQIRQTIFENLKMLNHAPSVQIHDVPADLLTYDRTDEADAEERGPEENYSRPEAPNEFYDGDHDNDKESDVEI
Chain of Histone deacetylase 9 (Q9UKV0 whole entry): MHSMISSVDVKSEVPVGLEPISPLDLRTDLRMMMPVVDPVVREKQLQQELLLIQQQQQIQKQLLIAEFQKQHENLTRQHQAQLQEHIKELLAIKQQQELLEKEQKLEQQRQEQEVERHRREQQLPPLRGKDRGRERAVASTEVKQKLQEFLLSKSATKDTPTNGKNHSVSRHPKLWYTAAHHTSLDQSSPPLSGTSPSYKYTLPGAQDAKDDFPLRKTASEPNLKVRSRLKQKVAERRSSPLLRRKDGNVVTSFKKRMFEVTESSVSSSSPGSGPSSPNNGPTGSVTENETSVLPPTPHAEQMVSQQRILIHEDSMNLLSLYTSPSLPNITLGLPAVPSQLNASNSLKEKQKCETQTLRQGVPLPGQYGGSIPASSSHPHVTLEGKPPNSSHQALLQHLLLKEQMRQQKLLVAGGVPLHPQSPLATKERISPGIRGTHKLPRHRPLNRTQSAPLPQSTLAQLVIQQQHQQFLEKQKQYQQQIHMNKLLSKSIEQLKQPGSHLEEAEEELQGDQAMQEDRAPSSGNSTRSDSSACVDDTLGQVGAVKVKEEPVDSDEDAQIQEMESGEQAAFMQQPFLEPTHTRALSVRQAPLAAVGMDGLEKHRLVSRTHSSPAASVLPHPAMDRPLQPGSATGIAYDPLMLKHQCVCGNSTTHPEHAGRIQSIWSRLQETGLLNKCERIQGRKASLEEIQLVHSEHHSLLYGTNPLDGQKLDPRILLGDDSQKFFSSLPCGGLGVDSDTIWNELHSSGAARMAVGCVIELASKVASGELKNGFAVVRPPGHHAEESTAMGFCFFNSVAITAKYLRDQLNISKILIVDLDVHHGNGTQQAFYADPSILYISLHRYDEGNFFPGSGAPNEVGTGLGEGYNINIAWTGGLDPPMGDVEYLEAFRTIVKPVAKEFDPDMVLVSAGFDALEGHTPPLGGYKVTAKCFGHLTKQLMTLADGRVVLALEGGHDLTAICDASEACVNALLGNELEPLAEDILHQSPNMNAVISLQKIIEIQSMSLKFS
Chain of Histone deacetylase 2 (Q92769 whole entry): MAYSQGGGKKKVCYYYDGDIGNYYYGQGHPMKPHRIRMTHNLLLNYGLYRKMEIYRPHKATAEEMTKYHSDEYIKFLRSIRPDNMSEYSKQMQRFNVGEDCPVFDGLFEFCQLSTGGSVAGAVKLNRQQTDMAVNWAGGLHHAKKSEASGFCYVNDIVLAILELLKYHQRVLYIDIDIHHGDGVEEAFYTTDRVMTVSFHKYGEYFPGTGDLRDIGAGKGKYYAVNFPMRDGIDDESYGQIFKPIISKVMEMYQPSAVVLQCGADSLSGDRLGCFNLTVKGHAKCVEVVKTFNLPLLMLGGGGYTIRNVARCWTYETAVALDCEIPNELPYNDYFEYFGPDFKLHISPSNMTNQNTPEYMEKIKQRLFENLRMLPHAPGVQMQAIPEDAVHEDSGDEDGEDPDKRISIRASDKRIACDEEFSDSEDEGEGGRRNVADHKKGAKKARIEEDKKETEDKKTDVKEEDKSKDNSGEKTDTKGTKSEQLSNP
Chain of Histone deacetylase 4 (P56524 whole entry): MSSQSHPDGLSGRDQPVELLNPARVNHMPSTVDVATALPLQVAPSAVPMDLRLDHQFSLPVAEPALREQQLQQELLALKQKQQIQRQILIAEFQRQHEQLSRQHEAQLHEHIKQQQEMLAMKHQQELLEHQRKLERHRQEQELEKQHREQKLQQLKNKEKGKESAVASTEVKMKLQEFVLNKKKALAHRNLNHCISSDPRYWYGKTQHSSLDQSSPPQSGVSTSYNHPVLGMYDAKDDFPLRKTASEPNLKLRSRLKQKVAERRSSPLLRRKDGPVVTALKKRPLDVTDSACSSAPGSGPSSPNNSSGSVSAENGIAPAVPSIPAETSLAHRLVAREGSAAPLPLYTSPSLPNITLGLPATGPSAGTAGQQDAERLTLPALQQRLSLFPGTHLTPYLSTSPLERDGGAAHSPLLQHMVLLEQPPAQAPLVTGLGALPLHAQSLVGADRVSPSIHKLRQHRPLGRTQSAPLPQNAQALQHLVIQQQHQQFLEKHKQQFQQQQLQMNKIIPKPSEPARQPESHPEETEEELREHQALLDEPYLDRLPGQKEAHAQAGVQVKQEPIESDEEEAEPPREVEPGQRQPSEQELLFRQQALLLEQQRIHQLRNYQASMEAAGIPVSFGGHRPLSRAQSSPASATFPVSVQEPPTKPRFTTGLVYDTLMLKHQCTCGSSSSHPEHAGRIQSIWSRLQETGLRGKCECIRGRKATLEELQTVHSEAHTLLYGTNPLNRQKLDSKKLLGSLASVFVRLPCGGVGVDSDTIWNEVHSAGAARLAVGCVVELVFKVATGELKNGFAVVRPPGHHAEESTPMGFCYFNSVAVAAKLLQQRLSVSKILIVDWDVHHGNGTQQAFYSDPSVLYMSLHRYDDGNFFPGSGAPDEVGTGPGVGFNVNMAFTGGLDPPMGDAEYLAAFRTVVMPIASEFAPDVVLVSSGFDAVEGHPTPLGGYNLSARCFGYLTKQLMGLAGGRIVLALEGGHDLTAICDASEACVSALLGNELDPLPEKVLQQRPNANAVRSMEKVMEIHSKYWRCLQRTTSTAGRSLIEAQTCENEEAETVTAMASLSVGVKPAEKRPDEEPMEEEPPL

IC50 [7] [nM]	IC50 [8] [nM]	IC50 [10] [nM]	SMILES	further results
> 15000	46	> 15000	C[C@H](CN(C)Cc1ccccc1)NC(=O)c1ccc(-c2noc(C(F)(F)F)n2)cc1	IC50 [1]: > 600 nM; IC50 [2]: > 600 nM; IC50 [3]: > 600 nM; IC50 [4]: > 600 nM; IC50 [5]: > 600 nM; IC50 [6]: > 600 nM; IC50 [9]: 0.08 nM; IC50 [11]: 0.9 nM; IC50 [12]: > 600 nM; IC50 [13]: 1.2 nM
> 15000	> 5000	> 15000	CC(C)(CNC(=O)c1ccc(-c2noc(C(F)(F)F)n2)cc1)c1coc(-c2ccccc2)n1	–
> 2000	> 2000	> 2000	C[C@H](CN(C)Cc1ccccc1)NC(=O)c1ccc(-c2noc(C(F)(F)Cl)n2)cc1	–
> 15000	59	> 15000	C[C@H](CN(C)Cc1ccc(F)cc1)NC(=O)c1ccc(-c2noc(C(F)(F)F)n2)cc1	–
> 15000	953	> 15000	C[C@@H](NC(=O)c1ccc(-c2noc(C(F)(F)F)n2)cc1)C(=O)NCc1ccccc1	–
> 15000	233	> 15000	COC[C@@H](NC(=O)c1ccc(-c2noc(C(F)(F)F)n2)cc1)C(=O)NCc1ccc(F)cc1	–
> 50000	147	> 50000	C[C@H](CN(C)Cc1ccccc1)NC(=O)c1ccc(-c2noc(C(F)(F)F)n2)nc1	–
> 15000	537	> 15000	COC[C@@H](NC(=O)c1ccc(-c2noc(C(F)(F)F)n2)cc1)C(=O)NCc1ccccc1	–
> 50000	> 50000	> 50000	CN(Cc1ccccc1)C(=O)C(C)(C)CNC(=O)c1cccc(-c2noc(C(F)(F)F)n2)c1	–
> 15000	768	> 15000	CC(C)(CNC(=O)c1ccc(-c2noc(C(F)(F)F)n2)cc1)C(=O)NCc1ccccc1	–
> 50000	> 50000	> 50000	C[C@H](CN(C)Cc1ccccc1)NC(=O)c1cccc(-c2noc(C(F)(F)F)n2)c1	–
> 15000	1710	> 15000	COC[C@@H](NC(=O)c1ccc(-c2noc(C(F)(F)F)n2)nc1)C(=O)NCc1ccccc1	–
> 50000	395	> 50000	CC(CN(C)Cc1ccccc1)NC(=O)c1ccc(-c2noc(C(F)(F)F)n2)cc1 (stereo unspecified)	–
> 15000	905	> 15000	CN(Cc1ccccc1)C(=O)CCNC(=O)c1ccc(-c2noc(C(F)(F)F)n2)cc1	–
> 15000	933	> 15000	CN(Cc1ccccc1)C(=O)C(C)(C)CNC(=O)c1ccc(-c2noc(C(F)(F)F)n2)cc1	–
> 50000	> 50000	> 50000	CN(Cc1ccccc1)C(=O)CCNC(=O)c1cccc(-c2noc(C(F)(F)F)n2)c1	–
> 5000	> 5000	> 5000	C[C@H](CN(C)Cc1ccccc1)NC(=O)c1ccc(-c2noc(C(F)(F)Br)n2)cc1	–
